Experimental data reported in the EternaBench riboswitch data.

Tested on: MS2 coat protein
Assay: apparent Kd, MS2 coat protein; higher = weaker binding; RNA-MaP array; FMN 200 µM where present
Method in brief: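 The apparent Kd comes from binding curves fitted cluster by cluster, filtered, and summarised as a median. Those curves followed SNAP-549-labelled MS2 coat protein from 0.7 or 1.5 nM, doubling to 3 µM, on Illumina sequencing-chip clusters where stalled E. coli RNA polymerase had transcribed the designs, without and then with constant ligand. The buffer was 100 mM Tris-HCl pH 7.5, 80 mM KCl, 4 mM MgCl2, BSA, DTT, yeast tRNA and Tween-20, and green signal was normalised to red-channel RNA signal and control-cluster median Fmax.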

[1] = designed as: ON switch for flavin mononucleotide, no ligand
[2] = ligand present: flavin mononucleotide, designed as: ON switch for flavin mononucleotide
[3] = designed as: OFF switch for flavin mononucleotide, no ligand
[4] = ligand present: flavin mononucleotide, designed as: OFF switch for flavin mononucleotide

| Sequence | apparent Kd [1] | apparent Kd [2] | apparent Kd [3] | apparent Kd [4] |
| --- | --- | --- | --- | --- |
| AAAACAUACCGAGGAUAUUCAUUUAAUAAAUAAACAUGAGGAUCACCCAUGUGGCAAAAGCCUAGGGAGAAGGCGGAAUGCUAA | 33.4 nM | 26.5 nM | – | – |
| GGUACUCAAAGAGUACCAAUACGAACAUGAGGAUCACCCAUGUAGGAUAUGAAAACGCCGGAGUAUCAGAAGGACAUGUGCCUA | – | – | 12.6 nM | 21.3 nM |
| AGUCAUACAGGAUAUACAUGAGGAUCACCCAUGUUUAUCCUAAAAUAAAAAACCUCAUGUAGAAGGGUAUGACA | – | – | 19.4 nM | 13.5 nM |
| GUUUUCACAUGAGGAUAUGCUCGCAUUUCAAGAGCAGAAGGUAUGUCUUUAGACAUGAGGAUCACCCAUGUAUUUAUCAUUGAA | 91.1 nM | 28.4 nM | – | – |
| CCAGCGCGUGUGAGGAUAUGCUGGUCCUUGGAUCAGCAGAAGGCACAUGAGGAUCACCCAUGUGAGUGCGUUGG | – | – | 15.7 nM | 47.2 nM |
| GGAUAGGACAGAGGAUAUACGUGCUAGAGAUACUAGCAAAAUUUCCUCACAUGAGGAUCACCCAUGUAGAAGGCUGUCCUAUCC | – | – | 18.5 nM | 435 nM |
| AAUAACAGAGGAUAUACUGUUUUAUGUAUUUAUUAUUUUAAACAUGAGGAUCACCCAUGUAGAAGGCUGAUUGA | – | – | 33.7 nM | 29.8 nM |
| CAUAUGUGCGGAGGAUAUGGGUGAAUCGGAUCGACAUGAGGAUCACCCAUGUAGCUCUUUGGCAUCUAGAAGGCCGGAUGAACG | 25.9 nM | 111 nM | – | – |
| UUGGAGUACGUAGGAUAUGUAGGAUAUUCCUACAUGAGGAUCACCCAUGUUAGCAUGGAAGAAGGACAGAAGGACGUGCUCCAU | 1120 nM | 15.1 nM | – | – |
| AAAGAAACAGGAUAUGUAGGCUGCGACAUGAGGAUCACCCAUGUGUCGGUAUACAGUCCUAUAGAAGGGUUAUGAC | – | – | 15.5 nM | 20.1 nM |
| AUCAGCUCGUCAGGAUAUACGUCACUGCGUCAGCAGUGUGGUAAGAUCACAUGAGGAUCACCCAUGUAGAAGGGAUGAGCUGAU | – | – | 13.3 nM | 288 nM |
| UGCCGUGUACAGAAGGGCGACAUGAGGAUCACCCAUGUCUCCUUGUUGGUCGUAGGAUAUGUACCGUGGCUCUCUACUGUGGGA | – | – | 5.47 nM | 6.75 nM |
| GGAGAUUACUCAGGAUAUCGCUAGACCUACAUGAGGAUCACCCAUGUGGGUGACGCGGUGGGCUACGAGAAGGGAGAAGUGCCC | – | – | 8.9 nM | 8.53 nM |
| AAAUAAAUGUAAGGAUAUCGGUUUCAGAGAACGCGAGAAGGUACAUGAGGAUCACCCAUGUUCCGUUGGGUUAACUUGAUCGCC | – | – | 7.14 nM | 13.6 nM |
| AGCGGCGCGGGCCACCGCAAAACCAGAAGGACAUGAGGAUCACCCAUGUAACAAAACAGGGCGGUGUAGGAUAUGGCAGACCCG | – | – | 14.7 nM | 23.8 nM |
| UCAUGAAGGGCAGGAUAUGGACAUGAGGAUCACCCAUGUACAUGGGAUUAUAUACUAAAUUAAUACUAGAAGGGUUACAUAAAU | – | – | 47.9 nM | 23.1 nM |
| CAGGUAGACUGAGGAUAUACAAUAAAGACCUAGUCUAUCUAGGUCUCUACAUGAGGAUCACCCAUGUAGAAGGCAGUCUGCCUG | – | – | 16 nM | 18.3 nM |
| CCGUCGCACCAGAAGGCGUGAUCCACUGCGGCACGAGGAUAUGGUACAUGAGGAUCACCCAUGUCGCGAUGGAAAGCAAUCACG | 151 nM | 24.1 nM | – | – |
| CCGCAAAUGGAGGAUAUCGUAUCGGAUACGAUACGAGAAGGCUAUACAUGAGGAUCACCCAUGUGUCCUAGCGG | – | – | 13.5 nM | 18.3 nM |
| UUGAUUCAUUCCUCCAUAAACAUGAGGAUCACCCAUGUAAGUGAGGAUAUAGUUGGAGUAGUAUACUAGAAGGCACUUAGAUAU | – | – | 12.3 nM | 9.75 nM |
| GCAAAGCCUGACAUGAGGAUCACCCAUGUUAGAUUGUUAUGUCAGGAUAUUGUCUAGAAACUAGACAAGAAGGGAUGCUUUGCU | 421 nM | 25.3 nM | – | – |
| AAAUUUAACGAAGGAUAUGCUUACAUGAGGAUCACCCAUGUGUGCCUUGUGUUGCUGAUUAGGUUGCAGAAGGUCGUAUACAUA | – | – | 124 nM | 684 nM |
| AGUAGUUCAGGAUAUGAUGUAUGUUACAUGAGGAUCACCCAUGUAGGUCCUGGAAAUGUAUCAGAAGGGAAUAUCU | – | – | 108 nM | 111 nM |
| UAUGGUUAAGUCAGGAUAUGCUCGUAGAGGUCUAUGCAGAAGGGACAUGAGGAUCACCCAUGUAAGGUCGUGUU | – | – | 39.9 nM | 66.3 nM |

| Sequence | apparent Kd [1] | apparent Kd [2] | apparent Kd [3] | apparent Kd [4] |
| --- | --- | --- | --- | --- |
| AACAUGUCAGGAUAUAUGACAUGGCUCUUCGGAGCAAGCUCAUAGAAGGGACAUGAGGAUCACCCAUGUAGAGC | – | – | 21.1 nM | 25.2 nM |
| AUCCGGAAUGUUAGGAUAUCUUGGCGCCUGUGCUUGGAGAAGGGACAUGAGGAUCACCCAUGUCCUCUCGGAAA | – | – | 13.1 nM | 14.9 nM |
| AUCAGCUCGUCAGGAUAUACGUCACUGCGUCAGCAGUGUGGUAAGAUCACAUGAGGAUCACCCAUGUAGAAGGGAAGAGCUGAU | – | – | 15.1 nM | 232 nM |
| GUAGCAUACCAAGGAUAUUCAGGGCUUGGAUAGACAUGAGGAUCACCCAUGUGGCGAAAGCCUAGGGAGAAGGUGGAAUGCUAC | 16.7 nM | 15.2 nM | – | – |
| AUCAGCUCGUCAGGAUAUACGUCACUGCUUCGGCAGUGUAAUAAAAUAACAUGAGGAUCACCCAUGUAGAAGGGACGAGCUGAU | – | – | 5.93 nM | 6.13 nM |
| AAAAUGUAAGGAUAUAGCCGGAACCCAGGGUUUGGACCCGGCUAGAAGGUACAUGAGGAUCACCCAUGUAAGAA | – | – | 17.2 nM | 22.8 nM |
| GGAAUAUUUACAGGAUAUGUUUUGUUAAGUCGAGCAGAAGGGUGGAUGUCUUACACGGUUUGUUACAUGAGGAUCACCCAUGUC | 264 nM | 260 nM | – | – |
| UAAUAAUAAUAAUACCAGUUUACAUGAGGAUCACCCAUGUAUAAGGAUAUGCAGUGGAAUACACUGCAGAAGGUAUACAUCUGG | – | – | 18.8 nM | 35.9 nM |
| UGGUACUAGGGAGGAUAUGUGAAGAUACAUGAGGAUCACCCAUGUUUAAGAAUGCCGAGAGGCAACUAGAAGGCCCUAGUACCU | 8.5 nM | 5.65 nM | – | – |
| UGUCGGAGCAGAGGAUAUUACAUGAGGAUCACCCAUGUAUGAACCAAUAGCUGGAAACAGCAAUGUAAGAAGGCUGCUCCGACA | – | – | 37.5 nM | 531 nM |
| GCACUUAGAGAUGAACCGUUACUAACAUGAGGAUCACCCAUGUAGGAUAUGCUAAUAGUAUUGAAGCAGAAGGACACUAAGUGC | – | – | 5.25 nM | 6.51 nM |
| GCGUGACGGUGCGCGAGUGGACGGAGAAGGCAGACAUGAGGAUCACCCAUGUGAGCCUGCUAUUCUGAGGAUAUCCGUUCGCAC | – | – | 32.5 nM | 150 nM |
| AUUAUGUUAGGAUAUGCUUAUGGUGGAUAAUCAGAUAUGAUGCAGAAGGGACAUGAGGAUCACCCAUGUACUGU | – | – | 20.8 nM | 23.6 nM |
| UAUACUUACGAAGGAUAUGGUUACAUGAGGAUCACCCAUGUAUGUAUAUUGAUCUUGUAUUUUAACCAGAAGGUCGUGAGUAUA | – | – | 143 nM | 114 nM |
| GAGUACUUAGGAUAUACAUGAGGAUCACCCAUGUCUAGGCGGCGCUGGGUCCCUCGCAGUAGAAGGAAGCGCUG | – | – | 24.6 nM | 42.3 nM |
| CUGGAAUACAGACAUGAGGAUCACCCAUGUUUAAGGGAAGCACAGGAUAUGUCGACGCACCAUAGACAGAAGGGUGACUUGCUU | 49.4 nM | 24.8 nM | – | – |
| GUGGCUAGUGCAGGAUAUUGGCGCGUGUAGUGUCGAGAAGGGCACAUGAGGAUCACCCAUGUGAUCAAUCACUGCUAAGGUCGC | – | – | 6.98 nM | 7.69 nM |
| CUUUUGUGAGGAUAUCAGUAGUAAAAAAAUAAAAUUACUACUGAGAAGGUACAUGAGGAUCACCCAUGUUCCUC | – | – | 14.2 nM | 17.6 nM |
| GAGUGACAUGAGGAUCACCCAUGUGAGGAUAUCGGCCGGACCUUGUUAGCUUCCGCCGCGAGAAGGCACAUCGG | – | – | 71.8 nM | 157 nM |
| UUUACUUACGAAGGAUAUGGUUACAUGAGGAUCACCCAUGUAUGUAUAUUGAUCUAGUAUUUUAACCAGAAGGUCGUGAUUAUU | – | – | 31.8 nM | 46.9 nM |
| CUAGCCCAGCCCGCCUAGUUCGGGAGAAGGAGGAGACAUGAGGAUCACCCAUGUGGCCUUAUCUCCUAGGAUAUCCCGGCGGGA | – | – | 5.56 nM | 21.6 nM |
| UCGGCGCGAGGAUAUACGGUUGCUUUUUAGGGUCGUGGCGUACAUGAGGAUCACCCAUGUAGAAGGCGCGCCGC | – | – | 16.1 nM | 30.2 nM |
| UUGGUAUUCGUAGGAUAUCUGUCGCCACCGUGUGGAGAAGGACGAACAUGAGGAUCACCCAUGUAUCAUGGUGUGGGCUUUGUU | – | – | 504 nM | 470 nM |
| CAAGUACCAGAGGAUAUGGCGGUGCACUCCGUGCCAGAAGGUUGGACAUGAGGAUCACCCAUGUGCGAUUAGCU | – | – | 26 nM | 27.1 nM |
